From ChEMBL document CHEMBL1127478 (J Med Chem, 1994) come the findings set out here.

pKd: −log10 of the molar value. Residues, ends and D or L forms follow the SMILES beside them.

Broadly, the pKd is the negative decadic logarithm of the Kd, by convention in mol/L. High values mean a small Kd, low ones a large Kd. Usually Kd stands for the constant that tells how readily two partners part at equilibrium. The low end stands for a tighter complex, the high end for a looser complex.

The species named for test [1] is Rattus norvegicus. Nature of the test: Inhibition of pressor response to exogenous AVP in the pitched rat preparation. The test is classed as functional, organism-based. The settings on record: read-out: pA2 (converted). Summed up: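 Pressor test in pitched rats. Reported as the negative decadic log of the effective dose (mol/kg) that reduces the effect of a 1×10^-5 mg AVP dose to the level of […] AVP. Values are mean ± SE.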

Test [2] has as its target Vasopressin V2 receptor (Bos taurus, UniProt P48044). The test is described as follows: Inhibition of radioligand [3H]AVP binding to V2 receptor in bovine kidney inner medulla membrane. Summed up:
(§1)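 Competition binding with 10 nM [3H]AVP (17.4 Ci/mmol) and varying concentrations of unlabeled peptide. V1 used rat liver plasma membranes prepared by two-phase polymer separation. V2 used bovine kidney inner medulla membranes prepared by differential centrifugation. Kd came from a weighted nonlinear least-squares fit to logistic curves.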

Test [3] deals with Vasopressin V1 receptor (Rattus norvegicus, UniProt P48974+P30560). The test is described as follows: Inhibition of radioligand [3H]AVP binding to V1 receptor in rat liver plasma membrane. The test is classed as cell membranes. Summed up:
as §1

The species entered for test [4] is Rattus norvegicus. Nature of the test: In vitro antiuterotonic activity in rat oxytocic bioassay in the absence of Mg2+. Format: functional. The settings on record: read-out: pA2 (converted).
A short description of test [5]: Selectivity aUT/aP ratio of the compound. The test is classed as functional. The gist of the method:
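Reciprocal of the ratio of effective doses in the uterotonic in vitro test (mol/L) and the pressor test (mol/kg). Where given in parentheses, the reciprocal of the ratio of the uterotonic in vivo dose (mol/kg) to the pressor dose (mol/kg).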

For test [6], the species on record is Rattus norvegicus. Nature of the test: In vitro antiuterotonic activity in rat oxytocic bioassay in the presence of 1 mM Mg2+. Format: functional. The settings on record: read-out: pA2 (converted). Summed up:
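Isolated rat uterus in medium containing 1 mM Mg2+, with oxytocin-induced contractions challenged by the antagonist.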

Test [7] relates to Rattus norvegicus. Nature of the test: In vivo antiuterotonic activity in the rat uterotonic assay. The settings on record: read-out: pA2 (converted). The test is classed as functional, organism-based.

Chain of Vasopressin V2 receptor (P48044 whole entry): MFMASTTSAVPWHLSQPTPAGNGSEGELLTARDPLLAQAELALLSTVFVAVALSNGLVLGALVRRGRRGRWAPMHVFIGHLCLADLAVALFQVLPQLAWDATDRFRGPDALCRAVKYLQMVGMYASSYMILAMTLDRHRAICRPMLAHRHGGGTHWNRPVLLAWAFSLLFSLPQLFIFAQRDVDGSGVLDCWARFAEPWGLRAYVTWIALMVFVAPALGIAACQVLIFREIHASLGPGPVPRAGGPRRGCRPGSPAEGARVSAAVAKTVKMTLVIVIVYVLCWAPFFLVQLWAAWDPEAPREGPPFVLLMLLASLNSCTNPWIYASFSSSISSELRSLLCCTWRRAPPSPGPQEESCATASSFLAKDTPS

`CC[C@H](C)[C@@H]1NC(=O)C(Cc2ccccc2)NC(=O)CC2(CCCCC2)SSC[C@H](C(=O)N(C)CC(=O)N[C@@H](CCCN=C(N)N)C(=O)NCC(N)=O)NC(=O)[C@H](CC(N)=O)NC(=O)[C@H](CCC(N)=O)NC1=O` (stereo in doubt): the Kb is 100 nM in test [1], 10 nM in test [4], 10 nM in test [6] and 39.8 nM in test [7]. In test [2], this molecule had a pKd of 6.51. This molecule also displayed a Kd in test [3] of 8.28 nM. In addition, the Ratio in test [5] came out at 10.
Take `CCOc1ccc(CC2NC(=O)CC3(CCCCC3)SSC[C@@H](C(=O)N(C)CC(=O)N[C@@H](CCCN=C(N)N)C(=O)NCC(N)=O)NC(=O)[C@H](CC(N)=O)NC(=O)[C@H](CCC(N)=O)NC(=O)[C@H](Cc3ccccc3)NC2=O)cc1` (stereo in doubt): the figures for the Kb in test [1], in test [4] and in test [7] were 10 nM, 3.98 nM and 79.4 nM, respectively. The same molecule showed a negative logarithm of the Kd (pKd) in test [2] of 7.54. In test [3], this molecule yielded a Kd of 0.32 nM. In addition, in test [5], the Ratio is 2.5.
For `CN(CC(=O)N[C@@H](CCCN=C(N)N)C(=O)NCC(N)=O)C(=O)[C@@H]1CSSC2(CCCCC2)CC(=O)N[C@@H](Cc2ccc(O)cc2)C(=O)N[C@@H](Cc2ccccc2)C(=O)N[C@@H](CCC(N)=O)C(=O)N[C@@H](CC(N)=O)C(=O)N1`, the Kb in test [1] was 11.7 nM; in test [4] it was 112 nM.
`NC(=O)CC[C@@H]1NC(=O)[C@H](Cc2ccccc2)NC(=O)[C@H](Cc2ccc(O)cc2)NC(=O)CC2(CCCCC2)SSC[C@H](C(=O)N2CCC[C@H]2C(=O)N[C@@H](CCCN=C(N)N)C(=O)NCC(N)=O)NC(=O)[C@H](CC(N)=O)NC1=O`: the Ratio in test [5] was 0.6.
Consider `CC[C@H](C)[C@@H]1NC(=O)C(Cc2ccccc2)NC(=O)CCSSC[C@H](C(=O)N(C)CC(=O)N[C@@H](CCCN=C(N)N)C(=O)NCC(N)=O)NC(=O)[C@H](CC(N)=O)NC(=O)[C@H](CCC(N)=O)NC1=O` (stereo in doubt) [listing 1 of 2 here], for which the pKd in test [2] is 6.38. The molecule also showed a Kd in test [3] of 50.1 nM.
As to `CN(CC(=O)N[C@@H](CCCN=C(N)N)C(=O)NCC(N)=O)C(=O)[C@@H]1CSSC2(CCCCC2)CC(=O)NC(Cc2ccccc2)C(=O)NC(Cc2ccccc2)C(=O)N[C@@H](CCC(N)=O)C(=O)N[C@@H](CC(N)=O)C(=O)N1` (stereo in doubt), the values for the Kb in test [1], in test [4] and in test [7] were 15.8 nM, 7.94 nM and 25.1 nM, respectively. The pKd in test [2] was 7.01. This molecule gave a Kd in test [3] of 0.96 nM. Moreover, in test [5], the Ratio was determined as 2.
For the molecule `CC[C@H](C)[C@@H]1NC(=O)[C@@H](Cc2ccc(OC)cc2)NC(=O)CC2(CCCCC2)SSC[C@@H](C(=O)N(C)CC(=O)N[C@@H](CCCN=C(N)N)C(=O)NCC(N)=O)NC(=O)[C@H](CC(N)=O)NC(=O)[C@H](CCC(N)=O)NC1=O`, the Kb in test [1] was 20 nM; in test [4], 2.51 nM; in test [6], 6.31 nM; in test [7], 31.6 nM. In test [2], the pKd is 6.09. The molecule also yielded a Kd in test [3] of 2 nM.
`CC[C@H](C)[C@@H]1NC(=O)[C@@H](Cc2ccc(OC)cc2)NC(=O)CC2(CCCCC2)SSC[C@@H](C(=O)N2CCC[C@H]2C(=O)N[C@@H](CCCN)C(=O)NCC(N)=O)NC(=O)[C@H](CC(N)=O)NC(=O)[C@H](CCC(N)=O)NC1=O`: the Kb in test [1] was 11 nM; in test [4] it was 3.02 nM.
As for `CCOc1ccc(CC2NC(=O)CC3(CCCCC3)SSC[C@H](C(=O)N(C)CC(=O)N[C@@H](CCCN=C(N)N)C(=O)NCC(N)=O)NC(=O)[C@H](CC(N)=O)NC(=O)[C@H](CCC(N)=O)NC(=O)[C@H]([C@@H](C)CC)NC2=O)cc1` (stereo in doubt), the Kb in test [1] was 398 nM; in test [4], 5.01 nM; in test [6], 7.94 nM; in test [7], 31.6 nM. For the same molecule, in test [2], the pKd is 7.46. Also, in test [3], the Kd is reported as 13.1 nM. The Ratio in test [5] is 80.
`CC[C@H](C)[C@@H]1NC(=O)C(Cc2ccccc2)NC(=O)CCSSC[C@H](C(=O)N(C)CC(=O)N[C@@H](CCCN=C(N)N)C(=O)NCC(N)=O)NC(=O)[C@H](CC(N)=O)NC(=O)[C@H](CCC(N)=O)NC1=O` (stereo in doubt) [listing 2 of 2 here]: the Kb was 398 nM in test [1], 5.01 nM in test [4], 10 nM in test [6] and 39.8 nM in test [7].
`CN(CC(=O)N[C@@H](CCCN=C(N)N)C(=O)NCC(N)=O)C(=O)[C@@H]1CSSC2(CCCCC2)CC(=O)NC(Cc2ccc(O)cc2)C(=O)N[C@@H](Cc2ccccc2)C(=O)N[C@@H](CCC(N)=O)C(=O)N[C@@H](CC(N)=O)C(=O)N1` (stereo in doubt): the results for the Kb in test [1], in test [4] and in test [7] were 10 nM, 10 nM and 100 nM, respectively. In test [2], the pKd was 6.64. For the same molecule, the Kd in test [3] is listed as 0.22 nM.
With `CC[C@H](C)[C@@H]1NC(=O)[C@@H](Cc2c[nH]c3ccccc23)NC(=O)CC2(CCCCC2)SSC[C@@H](C(=O)N(C)CC(=O)N[C@@H](CCCN=C(N)N)C(=O)NCC(N)=O)NC(=O)[C@H](CC(N)=O)NC(=O)[C@H](CCC(N)=O)NC1=O` (HELM PEPTIDE1{[dW].I.Q.N.C.[Sar].R.G.[am]}|CHEM1{[O=C(CC1(S[*:2])CCCCC1)[*:1]]}$PEPTIDE1,CHEM1,1:R1-1:R1|PEPTIDE1,CHEM1,5:R3-1:R2$$$V2.0), the Kb was 31.6 nM in test [1], 12.6 nM in test [4], 20 nM in test [6] and 31.6 nM in test [7]. This molecule also showed a pKd in test [2] of 3.52. Also, in test [3], the Kd came out at 3.8 nM.
For the molecule `CC[C@H](C)C1NC(=O)CC2(CCCCC2)SSC[C@@H](C(=O)N(C)CC(=O)N[C@@H](CCCN=C(N)N)C(=O)NCC(N)=O)NC(=O)[C@H](CC(N)=O)NC(=O)[C@H](CCC(N)=O)NC(=O)[C@H](Cc2ccccc2)NC1=O` (stereo in doubt), the Kb in test [1] was 63.1 nM; in test [4] it was 31.6 nM; in test [6], 100 nM; in test [7], 251 nM. Further, in test [2], the pKd is 6.74. The Kd in test [3] came to 8.28 nM.
As to `CN(CC(=O)N[C@@H](CCCNC(=N)N)C(=O)NCC(N)=O)C(=O)[C@@H]1CSSC2(CCCCC2)CC(=O)N[C@@H](Cc2ccc(O)cc2)C(=O)N[C@@H](Cc2ccccc2)C(=O)N[C@@H](CCC(N)=O)C(=O)N[C@@H](CC(N)=O)C(=O)N1`, in test [2], the pKd is 6.62. The molecule also registered a Kd in test [3] of 0.59 nM.
